ChEMBL document CHEMBL3259704, “Second generation steroidal 4-aminoquinolines are potent, dual-target inhibitors of the botulinum neurotoxin serotype A metalloprotease and P. falciparum malaria” (J Med Chem, 2014)

What was measured:
[1] = biological target: Botulinum neurotoxin type A (Clostridium botulinum) (UniProt P0DPI0); experiment: Inhibition of Clostridium botulinum recombinant BoNT/A light chain using N-terminal acetylated, C-terminal aminated SNAP-25 (187-203) as substrate at 20 uM by reverse-phase HPLC analysis
Method in brief: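 Recombinant BoNT/A LC with SNAP-25 187–203 peptide substrate in 40 mM HEPES–0.05% Tween, pH 7.3, with 0.5 mg/mL BSA and 50 μM excess Zn, at 37 °C. Quenched with TFA; reverse-phase HPLC product/substrate peak areas give percent inhibition, run in duplicate.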

[2] = biological target: Botulinum neurotoxin type A (Clostridium botulinum, UniProt P0DPI0); experiment: Inhibition of Clostridium botulinum recombinant BoNT/A light chain using N-terminal acetylated, C-terminal aminated SNAP-25 (187-203) as substrate by reverse-phase HPLC analysis
Method in brief: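 Same HPLC LC cleavage assay (pH 7.3 HEPES/Tween, BSA, excess Zn, 37 °C). […] Ki comes from velocity versus substrate at several inhibitor levels, globally fit to a competitive model.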

[3] = test system: Plasmodium falciparum; experiment: Antimalarial activity against CQ-resistant, MFQ-susceptible Plasmodium falciparum W2 clone Indochina 1 isolate assessed as inhibition of parasite proliferation by MSF assay; assay type: functional, organism-based
Method in brief: (§1)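 SYBR Green I fluorescence (MSF) microtiter drug-sensitivity assay: malarial DNA content is the measure of in vitro parasite proliferation. Resistance index is the IC90 ratio of the resistant strain to D6.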

[4] = test system: Plasmodium falciparum; experiment: Antimalarial activity against CQ, MFQ-susceptible Plasmodium falciparum D6 clone Sierra 1/UNC isolate assessed as inhibition of parasite proliferation by MSF assay; assay type: functional, organism-based; method in brief: as §1
[5] = test system: Plasmodium falciparum; experiment: Antimalarial activity against CQ, MFQ-resistant Plasmodium falciparum TM91C235 clone Southeast asian isolate assessed as inhibition of parasite proliferation by MSF assay; assay type: functional, organism-based; method in brief: as §1
[6] = test system: Plasmodium falciparum; experiment: Resistance index, ratio of IC90 for CQ, MFQ-resistant Plasmodium falciparum TM91C235 clone Southeast asian isolate to IC90 for CQ, MFQ-susceptible Plasmodium falciparum D6 clone Sierra 1/UNC isolate; assay type: functional; method in brief: as §1
[7] = test system: Plasmodium falciparum; experiment: Resistance index, ratio of IC90 for CQ-resistant, MFQ-susceptible Plasmodium falciparum W2 clone Indochina 1 isolate to IC90 for CQ, MFQ-susceptible Plasmodium falciparum D6 clone Sierra 1/UNC isolate; assay type: functional; method in brief: as §1
[8] = test system: HepG2; experiment: Cytotoxicity against human HepG2 cells assessed as cell viability after 48 hrs by MTT assay; assay type: cell-based; conditions: HepG2, 48 h
[9] = Selectivity index, ratio of IC50 for human HepG2 cells to IC50 for CQ-resistant, MFQ-susceptible Plasmodium falciparum W2 clone Indochina 1 isolate; assay type: toxicity, cell-based; conditions: read-out: Ratio IC50
[10] = Selectivity index, ratio of IC50 for human HepG2 cells to IC50 for CQ, MFQ-susceptible Plasmodium falciparum D6 clone Sierra 1/UNC isolate; assay type: toxicity, cell-based; conditions: read-out: Ratio IC50
[11] = Selectivity index, ratio of IC50 for human HepG2 cells to IC50 for CQ, MFQ-resistant Plasmodium falciparum TM91C235 clone Southeast asian isolate; assay type: toxicity, cell-based; conditions: read-out: Ratio IC50
[12] = test system: PBMC; experiment: Cytotoxicity against human PBMC assessed as inhibition of cell survival after 72 hrs; assay type: cell-based
Method in brief: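 PBMC from heparinized healthy-donor blood (Histopaque) in RPMI-1640 with 10% FCS and PHA stimulation, 200 000 cells/well, with compounds in DMSO, 72 h at 37 °C, 6% CO2.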

[13] = test system: Liver microsome; experiment: Half life in human liver microsomes; assay type: ADME; conditions: microsomes
[14] = Half life in mouse liver microsomes; assay type: ADME; conditions: liver microsomes

Sequence of Botulinum neurotoxin type A (Clostridium botulinum) (P0DPI0 2-448 limits assumed): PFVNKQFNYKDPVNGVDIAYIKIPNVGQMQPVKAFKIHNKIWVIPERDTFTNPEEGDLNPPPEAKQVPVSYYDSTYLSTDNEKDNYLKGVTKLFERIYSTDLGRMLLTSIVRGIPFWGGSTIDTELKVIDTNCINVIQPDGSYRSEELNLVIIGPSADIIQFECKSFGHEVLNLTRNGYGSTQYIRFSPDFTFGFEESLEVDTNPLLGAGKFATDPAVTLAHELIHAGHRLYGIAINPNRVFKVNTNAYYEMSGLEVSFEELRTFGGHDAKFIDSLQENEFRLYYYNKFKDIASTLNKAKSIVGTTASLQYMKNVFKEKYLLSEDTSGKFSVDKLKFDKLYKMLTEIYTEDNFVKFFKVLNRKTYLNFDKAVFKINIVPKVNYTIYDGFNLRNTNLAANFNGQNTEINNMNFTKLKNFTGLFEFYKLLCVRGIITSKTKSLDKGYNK
Sequence of Botulinum neurotoxin type A (P0DPI0 2-448 limits assumed): as above

Compound | inhibition [1] [%] | IC50 [2] [nM] | IC50 [3] [nM] | IC90 [3] [nM] | IC50 [4] [nM] | IC90 [4] [nM] | IC50 [5] [nM] | IC90 [5] [nM] | Ratio [6] | Ratio [7] | IC50 [8] [nM] | selectivity ratio [9] | selectivity ratio [10] | selectivity ratio [11] | IC50 [12] [nM] | t1/2 [13] [h] | half-life [14] [h] | Ki [2] [nM]
CC(=O)O[C@H]1C[C@H]2[C@@H]([C@H](OC(C)=O)C[C@@H]3C[C@H](NC(=O)OC(C)(C)C)CC[C@@]32C)[C@@H]2CC[C@H]([C@H](C)CCCN(C)CCNc3ccnc4cc(Cl)ccc34)[C@@]12C | 30 | 6780 | 8.05 | 11.7 | 8.93 | 10.9 | 16.3 | 22.6 | 2.07 | 1.07 | 2360 | 293 | 264 | 144 | – | – | – | –
CC(=O)O[C@H]1C[C@H]2[C@@H]([C@H](OC(C)=O)C[C@@H]3C[C@H](N(C)C)CC[C@@]32C)[C@@H]2CC[C@H]([C@H](C)CCCN(C)CCNc3ccnc4cc(Cl)ccc34)[C@@]12C | 85.5 | 2270 | 1.35 | 1.35 | 2.35 | 2.63 | 2.9 | 3.32 | 1.26 | 0.51 | 9210 | 6820 | 3920 | 3180 | 2520 | 0.45 | 1 | –
CC(=O)O[C@H]1C[C@H]2[C@@H]([C@H](OC(C)=O)C[C@@H]3C[C@H](NS(C)(=O)=O)CC[C@@]32C)[C@@H]2CC[C@H]([C@H](C)CCCN(C)CCCNc3ccnc4cc(Cl)ccc34)[C@@]12C | 55.6 | 8210 | 30.5 | 54.7 | 31.7 | 55.9 | 20.3 | 28.6 | 0.51 | 0.98 | 2830 | 93 | 89 | 139 | – | 0.183 | 1 | –
CC(=O)O[C@H]1C[C@H]2[C@@H]([C@H](OC(C)=O)C[C@@H]3C[C@H](O)CC[C@@]32C)[C@@H]2CC[C@H]([C@H](C)CCCNCCCNc3ccnc4cc(Cl)ccc34)[C@@]12C | 69.9 | 5180 | 12.8 | 18.8 | 9.3 | 16.5 | 11.9 | 30.3 | 1.84 | 1.14 | 1070 | 84 | 115 | 90 | – | 0.13 | 1 | –
CC(=O)O[C@H]1C[C@H]2[C@@H]([C@H](OC(C)=O)C[C@@H]3C[C@H](N)CC[C@@]32C)[C@@H]2CC[C@H]([C@H](C)CCCN(C)CCCNc3ccnc4cc(Cl)ccc34)[C@@]12C | 81.4 | 1130 | 110 | 153 | 112 | 150 | 100 | 128 | 0.85 | 1.02 | 4970 | 45 | 44 | 50 | – | – | – | –
CC(=O)O[C@H]1C[C@H]2[C@@H]([C@H](OC(C)=O)C[C@@H]3C[C@H](N)CC[C@@]32C)[C@@H]2CC[C@H]([C@H](C)CCCN(CCCNc3ccnc4cc(Cl)ccc34)CCC[C@@H](C)[C@H]3CC[C@H]4[C@@H]5[C@H](OC(C)=O)C[C@@H]6C[C@H](N)CC[C@]6(C)[C@H]5C[C@H](OC(C)=O)[C@]34C)[C@@]12C | 92.8 | 630 | 218 | 414 | 245 | 321 | 297 | 313 | 0.97 | 1.29 | 2130 | 10 | 9 | 7 | – | – | – | –
CC(=O)O[C@H]1C[C@H]2[C@@H]([C@H](OC(C)=O)C[C@@H]3C[C@H](NS(C)(=O)=O)CC[C@@]32C)[C@@H]2CC[C@H]([C@H](C)CCCNCCNc3ccnc4cc(Cl)ccc34)[C@@]12C | 74.4 | 5090 | 44.6 | 71.1 | 19.4 | 53 | 26.4 | 45.6 | 0.86 | 1.34 | 5850 | 131 | 301 | 222 | – | – | – | –
CC(=O)O[C@H]1C[C@H]2[C@@H]([C@H](OC(C)=O)C[C@@H]3C[C@H](NC(=O)OC(C)(C)C)CC[C@@]32C)[C@@H]2CC[C@H]([C@H](C)CCCNCCNc3ccnc4cc(Cl)ccc34)[C@@]12C | 67.4 | 4900 | 7.34 | 12.3 | 24.1 | 29.5 | 27.6 | 51.9 | 1.76 | 0.42 | 12800 | 1740 | 531 | 464 | – | – | – | –
CC(=O)O[C@H]1C[C@H]2[C@@H]([C@H](OC(C)=O)C[C@@H]3C[C@H](N(C)C)CC[C@@]32C)[C@@H]2CC[C@H]([C@H](C)CCCNCCCNc3ccnc4cc(Cl)ccc34)[C@@]12C | 92.6 | 1340 | 36.1 | 81.1 | 101 | 139 | 88.7 | 165 | 1.19 | 0.58 | 13800 | 382 | 137 | 156 | 7840 | – | – | –
CC(=O)O[C@H]1C[C@H]2[C@@H]([C@H](OC(C)=O)C[C@@H]3C[C@H](N)CC[C@@]32C)[C@@H]2CC[C@H]([C@H](C)CCCNCCCNc3ccnc4cc(Cl)ccc34)[C@@]12C | 84.8 | 1040 | 195 | 282 | 138 | 234 | 243 | 347 | 1.49 | 1.21 | 10400 | 54 | 75 | 43 | – | – | – | 3450
CC(=O)O[C@@H]1CC[C@@]2(C)[C@@H](C1)C[C@@H](OC(C)=O)[C@@H]1[C@@H]2C[C@H](OC(C)=O)[C@]2(C)[C@@H]([C@H](C)CCCN(C)CCNc3ccnc4cc(Cl)ccc34)CC[C@@H]12 | 33.3 | – | 18.6 | 38.6 | 7.47 | 19.1 | 23 | 32.9 | 1.73 | 2.03 | 1810 | 98 | 242 | 79 | – | – | – | 34500
